Results on seven compounds are retold here after publication PMC2993511 (Biochemical pharmacology, 2010).

Entries after “also recorded” stand apart in the source; their conditions may differ.

In one experiment the test system is Naïve CHO cells. The experiment can be described thus: [35S]GTPγS binding in naïve CHO cells. It is filed as biochemical, Chinese hamster. The following applies: not transfected with MOR or DOR, data not shown. The method, boiled down: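 Untransfected CHO cell membranes, a receptor-free control. Tested with 0.1 nM [35S]GTPγS and 3 μM GDP in HEPES pH 7.4 buffer at 30°C. Extract and DAMGO were added. Nonspecific binding was subtracted using 10 μM unlabeled GTPγS. Read-out was filtration plus scintillation counting.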
(GTPγS is a poorly hydrolysed GTP analogue; its binding reports G protein activation.)

Experiment [1] deals with T1, MOR (Homo sapiens, UniProt P35372). The experiment can be described thus: Receptor binding assay, displacement of [3H]DAMGO.
The target in experiment [2] is T2, DOR (Homo sapiens, UniProt P41143). The experiment can be described thus: Receptor binding assay, displacement of [3H]deltorphin. (In a radioligand displacement assay an active substance lowers the binding of a labelled ligand.)
Experiment [3] deals with T1, MOR. The experiment can be described thus: [35S]GTPγS binding assay, CHO-MOR membranes. It is filed as biochemical. The method, boiled down: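 Human MOR stably expressed in CHO cells (G418 selection); membranes homogenised on ice and spun at 20,000 g. 20 μg protein incubated with 0.1 nM [35S]GTPγS, 3 μM GDP, Mg2+ and Na+ in HEPES pH 7.4, 1 hr, 30°C. DAMGO was the positive control. Nonspecific binding was taken with 10 μM unlabeled GTPγS. Filter-bound radioactivity was counted and expressed as percent stimulation above basal.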

Experiment [4] deals with T2, DOR. The experiment can be described thus: [35S]GTPγS binding assay, CHO-DOR membranes. Type of experiment: biochemical.

T1 sequence (P35372 whole entry): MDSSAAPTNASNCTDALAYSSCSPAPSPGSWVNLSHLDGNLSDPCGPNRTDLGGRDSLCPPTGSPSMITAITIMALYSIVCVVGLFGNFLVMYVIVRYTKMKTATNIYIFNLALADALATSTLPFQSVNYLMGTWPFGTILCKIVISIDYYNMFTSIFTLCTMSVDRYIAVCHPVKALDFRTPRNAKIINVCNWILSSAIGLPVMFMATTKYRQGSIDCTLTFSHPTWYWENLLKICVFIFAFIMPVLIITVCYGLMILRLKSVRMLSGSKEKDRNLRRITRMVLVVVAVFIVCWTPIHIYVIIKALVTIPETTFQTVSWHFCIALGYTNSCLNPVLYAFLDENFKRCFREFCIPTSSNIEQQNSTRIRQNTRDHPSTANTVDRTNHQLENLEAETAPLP
T2 sequence (P41143 whole entry): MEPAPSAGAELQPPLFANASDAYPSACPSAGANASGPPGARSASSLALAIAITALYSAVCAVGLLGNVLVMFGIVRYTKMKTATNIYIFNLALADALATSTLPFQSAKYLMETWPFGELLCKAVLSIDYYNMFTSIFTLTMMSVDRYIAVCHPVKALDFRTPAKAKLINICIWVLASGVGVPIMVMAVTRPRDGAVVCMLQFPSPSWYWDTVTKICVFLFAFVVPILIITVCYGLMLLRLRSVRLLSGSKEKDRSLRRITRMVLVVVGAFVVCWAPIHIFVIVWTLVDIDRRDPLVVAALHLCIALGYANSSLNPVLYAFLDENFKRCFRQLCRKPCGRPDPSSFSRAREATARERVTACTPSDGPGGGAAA

In the case of “[D-Ala^2,N-MePhe^4-Glyol^5]enkephalin [DAMGO]”, the “stimulation of [35S]GTPγS binding in naïve CHO cells” value in the experiment with Naïve CHO cells is on record as “not stimulated”.
In the case of `O=c1cc(-c2ccc(O)c(O)c2)oc2cc(O)cc(O)c12` [luteolin], at MOR [1], the IC50 was 43.3 ± 13.2 µM and the inhibitory constant (Ki) was 13.4 ± 4.06 µM. Moreover, on DOR [2], the IC50 was 16.8 ± 4.87 µM and the inhibitory constant (Ki) worked out at 9.53 ± 2.73 µM.
Consider `O=c1cc(-c2ccc(O)cc2)oc2cc(O)cc(O)c12` [apigenin], for which, on MOR [1], the IC50 was determined as 35.8 ± 7.81 µM and affinity was put at a Ki of 16.2 ± 3.16 µM. This compound registered an IC50 at DOR [2] above 50 µM.
Regarding `COc1ccc(-c2oc3cc(OC)c(OC)c(O)c3c(=O)c2OC)cc1O` [casticin], on MOR [1], the IC50 worked out at 2.84 ± 0.707 µM and the Ki is 1.14 ± 0.167 µM. Also, at DOR [2], the IC50 worked out at 2.05 ± 0.631 µM and the Ki is 1.29 ± 0.44 µM. Further, the “activation of MOR” value at MOR [3] is “did not activate”. Besides, the response at DOR [4] was half-maximal at 15.3 ± 6.32 µM (EC50). Also, on DOR [4] (read-out: DOR Emax, stimulation of [35S]GTPγS binding), the Emax was determined as 74.6 ± 18.2%.
Consider `C=CCN1C[C@H](C)N([C@H](c2ccc(C(=O)N(CC)CC)cc2)c2cccc(OC)c2)C[C@H]1C` [SNC-80], for which the “stimulation of [35S]GTPγS binding in naïve CHO cells” value in the experiment with Naïve CHO cells is “not stimulated”.
As to “N,N-diallyl-Tyr-Aib-Aib-Phe-Leu-OH [ICI 174,864, reference compound]”, the “effect on casticin stimulated [35S]GTPγS binding” value on DOR [4] (casticin 10 and 50 μM, ICI 174,864 10 μM) is listed as “inhibited; also recorded: blocked”.
As to `COc1c(-c2ccc(O)cc2)oc2cc(O)cc(O)c2c1=O` [isokaempferide], the “affinity for MOR” value at MOR [1] is “no significant affinity”. Further, at DOR [2], the half-maximal inhibitory concentration (IC50) is 22.8 ± 14 µM and the Ki stood at 12.9 ± 7.92 µM.

Broadly, the IC50 is the midpoint of a concentration-inhibition curve. What is called Ki is the equilibrium dissociation constant of an inhibitor or competing ligand from its target. Lower therefore signals higher affinity. In general, EC50 refers to the concentration giving half of the maximal effect. Read a high EC50 as a less potent agent. One may read the Emax as the greatest response seen or fitted, relative to the assay's reference.
